Results taken from ChEMBL document CHEMBL1773010, “Cytotoxic and apoptosis-inducing activities of limonoids from the seeds of Azadirachta indica (neem)” (J Nat Prod, 2011).

Key:
Type in all cases: functional, cell-based
[1] = Cytotoxicity against human CRL1579 cells assessed as cell viability after 48 hrs by MTT assay
How it was run: (§1)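 Cells seeded at 3 × 10^3 per well and exposed to compounds from 1 × 10^-4 to 1 × 10^-6 M for 48 h. MTT was then added for 3 h, formazan dissolved in 0.04 M HCl in 2-propanol, and absorbance read at 570 nm against 630 nm. IC50 is the concentration giving 50% growth inhibition, from triplicate assays.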

SK-BR-3 = test: Cytotoxicity against human SK-BR-3 cells assessed as cell viability after 48 hrs by MTT assay; details: SK-BR-3, 48 h; how it was run: as §1
[2] = Cytotoxicity against human AZ-521 cells assessed as cell viability after 48 hrs by MTT assay; details: AZ-521, 48 h; how it was run: as §1
A549 = test: Cytotoxicity against human A549 cells assessed as cell viability after 48 hrs by MTT assay; details: A549, 48 h; how it was run: as §1
HL-60 = test: Cytotoxicity against human HL60 cells assessed as cell viability after 48 hrs by MTT assay; details: HL-60, 48 h; how it was run: as §1

Structure (SMILES) | IC50 [1] [µM] | IC50 (SK-BR-3) [µM] | IC50 [2] [µM] | IC50 (A549) [µM] | IC50 (HL-60) [µM]
COC(=O)C[C@H]1[C@]2(C)C3=C(C)[C@H](c4ccoc4)C[C@H]3O[C@@H]2[C@H](OC(C)=O)[C@@H]2[C@]1(C)C(=O)C=C[C@@]2(C)C(=O)OC [NIMBIN] | 15.9 | > 20 | > 20 | > 20 | –
CC(=O)O[C@@H]1C[C@H]2C(C)(C)C(=O)C=C[C@]2(C)[C@H]2CC[C@]3(C)C(=CC(=O)[C@@]3(O)c3ccoc3)[C@@]21C [17-HYDROXYAZADIRADIONE] | > 20 | > 20 | > 20 | > 20 | 12.4
CC(=O)O[C@@H]1C[C@H]2C(C)(C)C(=O)C=C[C@]2(C)[C@H]2CC[C@@]3(C)C(c4ccoc4)=C(O)C(=O)[C@H]3[C@@]21C | > 20 | > 20 | > 20 | > 20 | > 20
O=c1[nH]cc(F)c(=O)[nH]1 [FLUOROURACIL] | > 20 | > 20 | > 20 | > 20 | 9.1
COC(=O)C[C@H]1[C@]2(C)C3=C(C)[C@H](c4ccoc4)C[C@H]3O[C@@H]2[C@H](OC(C)=O)[C@@H]2[C@]1(C)C(=O)C=C[C@@]2(C)O | > 20 | > 20 | > 20 | > 20 | > 20
CC(=O)O[C@@H]1C[C@H]2C(C)(C)C(=O)C=C[C@]2(C)[C@H]2CC[C@]3(C)OC(=O)C=C3[C@@]21C | > 20 | > 20 | > 20 | > 20 | > 20
C/C=C(/C)C(=O)O[C@H]1C[C@@H](OC(C)=O)[C@@]2(C)CO[C@H]3[C@H]4O[C@@H]5CC(=O)C(C)=C5[C@@]4(C)[C@H](CC(=O)OC)[C@]1(C)[C@@H]32 | > 20 | > 20 | > 20 | > 20 | > 20
CC(=O)O[C@@H]1C[C@H]2C(C)(C)C(=O)C=C[C@]2(C)[C@H]2CC[C@]3(C)C(=CC(=O)[C@H]3c3ccoc3)[C@@]21C [AZADIRADIONE] | > 20 | 15.9 | > 20 | > 20 | 14.7
C/C=C(/C)C(=O)O[C@H]1C[C@@H](OC(C)=O)[C@@]2(C)CO[C@H]3[C@H]4O[C@@H]5C[C@@H](c6ccoc6)C(C)=C5[C@@]4(C)[C@H](CC(=O)OC)[C@]1(C)[C@@H]32 [SALANNIN] | > 20 | > 20 | > 20 | > 20 | > 20
CC(=O)O[C@@H]1C[C@H]2C(C)(C)C(=O)C=C[C@]2(C)[C@H]2CC[C@@]3(C)[C@H](c4ccoc4)C(=O)[C@H]4O[C@]43[C@@]21C [EPOXYAZADIRADIONE] | > 20 | 12.3 | > 20 | > 20 | 9.3
CC(=O)O[C@@H]1C[C@H]2C(C)(C)C(=O)C=C[C@]2(C)[C@H]2CC[C@]3(C)C(=C(O)C(=O)[C@H]3c3ccoc3)[C@@]21C | > 20 | > 20 | > 20 | > 20 | > 20
CC1(C)C(=O)C=C[C@]2(C)[C@H]3CC[C@]4(C)C(=CC(=O)[C@H]4c4ccoc4)[C@]3(C)[C@H](O)C[C@@H]12 [NIMBOCINOL] | > 20 | > 20 | > 20 | > 20 | > 20
COC(=O)C[C@H]1[C@]2(C)C3=C(C)[C@H](c4ccoc4)C[C@H]3O[C@@H]2[C@H](O)[C@@H]2[C@]1(C)C(=O)C=C[C@@]2(C)C(=O)OC [DEACETYLNIMBIN] | > 20 | > 20 | > 20 | > 20 | 11.6
CC(=O)O[C@@H]1C[C@H]2C(C)(C)C(=O)C=C[C@]2(C)[C@H]2CC[C@]3(C)C(=CC(=O)[C@]3(O)c3ccoc3)[C@@]21C | 19.1 | > 20 | > 20 | > 20 | > 20
CC(=O)O[C@@H]1C[C@H]2C(C)(C)C(=O)C=C[C@]2(C)[C@H]2CC[C@@]3(C)OC(=O)C=C3[C@@]21C | > 20 | > 20 | > 20 | > 20 | > 20
CC1(C)C(=O)C=C[C@]2(C)[C@H]3CC[C@]4(C)C(=CC(=O)[C@H]4c4ccoc4)[C@]3(C)[C@H](OC(=O)c3ccccc3)C[C@@H]12 | 4 | > 20 | > 20 | > 20 | 5.3

Structure (SMILES) | IC50 [1] [µM] | IC50 (SK-BR-3) [µM] | IC50 [2] [µM] | IC50 (A549) [µM] | IC50 (HL-60) [µM]
CC(=O)O[C@@H]1C[C@H]2C(C)(C)C(=O)C=C[C@]2(C)[C@H]2CC[C@@]3(C)CC(=O)C=C3[C@@]21C [DESFURANOAZADIRADIONE] | > 20 | > 20 | > 20 | > 20 | 19.8
CC(=O)O[C@@H]1C[C@H]2C(C)(C)C(=O)C=C[C@]2(C)[C@H]2CC[C@]3(C)C(=CC(=O)[C@H]3C3=CCOC3=O)[C@@]21C [AZADIRADIONOLIDE] | > 20 | 11.5 | > 20 | > 20 | > 20
CC=C(C)C(=O)O[C@@H]1[C@@H]2OC[C@]3(C)[C@H](OC(C)=O)C[C@H](O)[C@](C)([C@H]4CC[C@@](C)([C@@H](C)[C@H]5COC(=O)C5)C[C@]14C)[C@@H]23 | > 20 | > 20 | > 20 | > 20 | > 20
CC(=O)O[C@H]1C[C@@H](OC(C)=O)[C@@]2(C)CO[C@@H]3[C@@H](O)[C@@]4(C)C5=CC[C@@H](c6ccoc6)[C@]5(C)CC[C@@H]4[C@]1(C)[C@@H]32 | > 20 | > 20 | 14.8 | > 20 | 15.3
CC1(C)C(=O)C=C[C@]2(C)[C@H]3CC[C@]4(C)C(=CC(=O)O[C@@]4(O)c4ccoc4)[C@]3(C)[C@H](O)C[C@@H]12 | > 20 | > 20 | > 20 | > 20 | > 20
CC(=O)O[C@@H]1C[C@H]2C(C)(C)C(=O)C=C[C@]2(C)[C@H]2CC[C@]3(C)C(=CC[C@H]3[C@H]3COC(=O)C3)[C@@]21C | > 20 | > 20 | > 20 | > 20 | > 20
CC(=O)O[C@@H]1C[C@H]2C(C)(C)C(=O)C=C[C@]2(C)[C@H]2CC[C@]3(C)C(=CC(=O)[C@@H]3c3ccoc3)[C@@]21C [17-EPIAZADIRADIONE] | > 20 | > 20 | > 20 | > 20 | 12.6
CC(=O)O[C@@H]1C[C@H]2C(C)(C)C(=O)C=C[C@]2(C)[C@H]2CC[C@@]3(C)[C@H](c4ccoc4)OC(=O)[C@H]4O[C@]43[C@@]21C [GEDUNIN] | > 20 | 8.3 | 16.9 | > 20 | 5.9
CCC(C)C(=O)O[C@H]1C[C@@H](OC(C)=O)[C@@]2(C(=O)OC)CO[C@H]3[C@@H](O)[C@@](C)([C@]45O[C@@]4(C)C4CC5O[C@@H]5C[C@H](OC)C[C@]45O)[C@@H]4[C@@H](C(=O)OC)OC[C@@]14[C@@H]32 (some centres undefined) [VEPAOL] | > 20 | > 20 | > 20 | > 20 | > 20
CC1(C)C(=O)C=C[C@]2(C)[C@H]3CC[C@@]4(C)[C@H](c5ccoc5)OC(=O)[C@H]5O[C@]54[C@]3(C)[C@H](O)C[C@@H]12 [DEACETYLGEDUNIN] | > 20 | 12 | 16.9 | > 20 | > 20
CCC(C)C(=O)O[C@H]1C[C@@H](OC(C)=O)[C@@]2(C)CO[C@H]3[C@H]4O[C@@H]5C[C@@H](c6ccoc6)C(C)=C5[C@@]4(C)[C@H](CC(=O)OC)[C@]1(C)[C@@H]32 (some centres undefined) | > 20 | > 20 | > 20 | > 20 | 17.1
CC=C(C)C(=O)O[C@H]1C[C@@H](OC(C)=O)[C@@]2(C(=O)OC)CO[C@H]3[C@H]4O[C@@H]5C6C[C@@H](O[C@@H]7OC=C[C@]67O)[C@]5(O)[C@@]4(C)[C@@H]4[C@@](OC)(C(=O)OC)OC[C@@]14[C@@H]32 | > 20 | > 20 | > 20 | > 20 | > 20
COC(=O)C[C@H]1[C@]2(C)C3=C(C)[C@H](c4ccoc4)C[C@H]3O[C@@H]2[C@@H]2OC[C@]3(C)[C@H](OC(C)=O)C[C@H](OC(=O)/C=C/c4ccccc4)[C@@]1(C)[C@@H]23 [OHCHININ ACETATE] | > 20 | > 20 | > 20 | > 20 | 9.9
C/C=C(\C)C(=O)O[C@@H]1C[C@H](O)[C@]23CO[C@H](C(=O)OC)[C@H]2[C@](C)([C@]24O[C@@]2(C)[C@H]2C[C@@H]4O[C@@H]4OC=C[C@@]42O)[C@H](O)[C@@H]2OC[C@@]1(C(=O)OC)[C@H]23 [AZADIRACHTIN B] | > 20 | > 20 | > 20 | > 20 | > 20
CC(=O)O[C@@H]1C[C@H]2C(C)(C)C(=O)C=C[C@]2(C)[C@H]2CC[C@]3(C)C(=CC(=O)O[C@]3(O)c3ccoc3)[C@@]21C [NIMOLICINOL] | > 20 | > 20 | > 20 | > 20 | > 20
